Laboratory results: ChEMBL document CHEMBL4725432, “Dethioacylation by Sirtuins 1-3: Considerations for Drug Design Using Mechanism-Based Sirtuin Inhibition” (ACS Med Chem Lett, 2020)
Activity calls are given as the source filed them. No cut-off for these calls is given here.

Tests used:
[1] = target: T1, NAD-dependent protein deacetylase sirtuin-1 (Homo sapiens, UniProt Q96EB6); assay: Inhibition of human recombinant N-terminal GST-tagged SIRT1 (193 to 741 residues) expressed in Escherichia coli using Ac-Gln-Pro-Lys-Lys(Ac)-AMC (oxo-10) as substrate by fluorescence assay
T1 sequence (Q96EB6 whole entry): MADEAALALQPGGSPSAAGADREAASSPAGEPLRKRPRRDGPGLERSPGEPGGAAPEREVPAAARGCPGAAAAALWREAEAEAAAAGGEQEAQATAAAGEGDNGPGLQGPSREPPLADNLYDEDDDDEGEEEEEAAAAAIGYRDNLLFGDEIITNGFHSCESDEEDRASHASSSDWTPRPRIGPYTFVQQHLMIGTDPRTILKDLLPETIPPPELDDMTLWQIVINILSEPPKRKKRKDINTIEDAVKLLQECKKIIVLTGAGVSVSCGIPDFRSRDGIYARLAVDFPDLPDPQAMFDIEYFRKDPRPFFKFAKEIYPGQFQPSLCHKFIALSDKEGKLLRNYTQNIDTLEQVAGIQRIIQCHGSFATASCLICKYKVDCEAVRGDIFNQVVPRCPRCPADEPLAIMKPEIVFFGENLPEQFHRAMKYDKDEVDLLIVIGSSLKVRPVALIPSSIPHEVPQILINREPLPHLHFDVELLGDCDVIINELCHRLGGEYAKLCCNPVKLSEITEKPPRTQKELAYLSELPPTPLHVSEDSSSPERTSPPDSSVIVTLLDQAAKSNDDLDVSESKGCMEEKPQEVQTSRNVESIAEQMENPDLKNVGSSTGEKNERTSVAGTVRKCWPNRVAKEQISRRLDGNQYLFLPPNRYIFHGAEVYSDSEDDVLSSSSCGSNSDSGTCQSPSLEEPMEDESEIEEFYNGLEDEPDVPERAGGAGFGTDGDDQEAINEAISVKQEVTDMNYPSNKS

[2] = target: T2, NAD-dependent protein deacetylase sirtuin-2 (Homo sapiens, UniProt Q8IXJ6); assay: Inhibition of human C-terminal His-tagged SIRT2 (50 to 356 residues) expressed in Escherichia coli using Ac-Gln-Pro-Lys-Lys(pro)-AMC (oxo-11) as substrate by fluorescence assay
T2 sequence (Q8IXJ6 whole entry): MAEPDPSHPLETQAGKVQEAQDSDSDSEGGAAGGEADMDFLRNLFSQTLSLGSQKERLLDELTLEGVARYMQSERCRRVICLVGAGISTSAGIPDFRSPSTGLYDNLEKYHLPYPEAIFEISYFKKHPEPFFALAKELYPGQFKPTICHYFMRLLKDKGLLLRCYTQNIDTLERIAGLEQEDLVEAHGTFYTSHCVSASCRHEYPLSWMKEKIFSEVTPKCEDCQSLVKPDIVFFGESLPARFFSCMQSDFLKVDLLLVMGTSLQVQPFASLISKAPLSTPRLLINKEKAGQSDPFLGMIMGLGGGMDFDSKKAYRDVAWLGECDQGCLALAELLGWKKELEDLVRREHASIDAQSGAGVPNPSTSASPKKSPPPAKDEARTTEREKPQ

[3] = target: T3, NAD-dependent protein deacetylase sirtuin-1 (Homo sapiens) (UniProt Q96EB6); assay: Inhibition of human N-terminal GST-tagged SIRT1 (193 to 741 residues) expressed in Escherichia coli preincubated with NAD+ for 30 mins using Ac-Gln-Pro-Lys-Lys(Ac)-AMC (oxo-10) as substrate at 1 to 100 uM measured after 90 mins by fluorescence assay; conditions: dose microM 1-100, time 120.0 min
T3 sequence (whole entry): T1 sequence (Q96EB6 whole entry)
Procedure, shortened: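 Recombinant SIRT1 (100 nM) preincubated 30 min with compound, either with or without NAD+ (500 μM), before the fluorogenic deacetylation read-out. Single-dose %-inhibition. Two independent experiments in duplicate, standard deviation.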

[4] = target: T4, NAD-dependent protein deacetylase sirtuin-2 (Homo sapiens) (UniProt Q8IXJ6); assay: Inhibition of human recombinant C-terminal His-tagged SIRT2 (50 to 356 residues) deacetylation activity in presence of substrate and NAD+ incubated for 60 mins measured after 90 mins by fluorescence assay
T4 sequence (whole entry): T2 sequence (Q8IXJ6 whole entry)
Procedure, shortened: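 Recombinant SIRT2 (100 nM or 250 nM) incubated with fluorogenic thioacyl or oxo lysine-AMC substrates plus NAD+. Deacylation read by fluorescence. Two independent experiments in duplicate, standard deviation.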

[5] = Metabolic stability of compound in human serum assessed as half life incubated for >10 mins measured after 90 mins by HPLC analysis; format: ADME, cell-free
[6] = target: T5, NAD-dependent protein deacetylase sirtuin-3, mitochondrial (Homo sapiens) (UniProt Q9NTG7); assay: Inhibition of human N-terminal GST-tagged SIRT3 (102 to 399 residues) expressed in Escherichia coli using Ac-Gln-Pro-Lys-Lys(but)-AMC (oxo-12) as substrate at 100 uM by fluorescence assay relative to control
T5 sequence (whole entry): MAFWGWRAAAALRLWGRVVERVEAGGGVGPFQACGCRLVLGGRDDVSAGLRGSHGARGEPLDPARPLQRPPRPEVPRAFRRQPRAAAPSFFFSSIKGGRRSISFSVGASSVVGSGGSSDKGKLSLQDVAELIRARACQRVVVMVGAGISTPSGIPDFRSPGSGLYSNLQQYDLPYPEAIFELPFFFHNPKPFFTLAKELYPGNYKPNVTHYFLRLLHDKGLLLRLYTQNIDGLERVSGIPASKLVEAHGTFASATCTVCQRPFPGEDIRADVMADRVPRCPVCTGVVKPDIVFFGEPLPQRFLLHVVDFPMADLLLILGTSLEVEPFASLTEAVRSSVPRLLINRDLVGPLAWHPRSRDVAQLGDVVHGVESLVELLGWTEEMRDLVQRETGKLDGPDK

[7] = target: T3, NAD-dependent protein deacetylase sirtuin-1 (Homo sapiens); assay: Inhibition of human recombinant N-terminal GST-tagged SIRT1 (193 to 741 residues) deacetylation activity in presence of substrate and NAD+ at 15 uM after 15 to 60 mins by reversed-phase UPLC-MS analysis; conditions: time min 15-60
[8] = target: T3, NAD-dependent protein deacetylase sirtuin-1 (Homo sapiens); assay: Inhibition of human N-terminal GST-tagged SIRT1 (193 to 741 residues) expressed in Escherichia coli preincubated without NAD+ for 30 mins using Ac-Gln-Pro-Lys-Lys(Ac)-AMC (oxo-10) as substrate at 1 to 100 uM measured after 90 mins by fluorescence assay; conditions: dose microM 1-100, time 30.0 min
[9] = target: T3, NAD-dependent protein deacetylase sirtuin-1 (Homo sapiens); assay: Inhibition of SIRT1 in HEK293 cells assessed as increase in p53 acetylation co-treated with TSA at 25 uM for 6 hrs by western blot analysis; format: cell-based
Procedure, shortened: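 HEK293 cells exposed 6 h to compound at 25 μM together with TSA (1 μM). Whole-cell lysates immunoblotted for Ac-p53 (K382) and total p53. Ratio Ac-p53/p53 normalized to DMSO control. Two independent experiments in duplicate, SEM.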

[10] = target: T3, NAD-dependent protein deacetylase sirtuin-1 (Homo sapiens); assay: Inhibition of human recombinant N-terminal GST-tagged SIRT1 (193 to 741 residues) deacetylation activity in presence of substrate and NAD+ at 15 uM after 30 mins by reversed-phase UPLC-MS analysis relative to control
[11] = target: T3, NAD-dependent protein deacetylase sirtuin-1 (Homo sapiens); assay: Inhibition of human recombinant N-terminal GST-tagged SIRT1 (193 to 741 residues) deacetylation activity in presence of substrate and NAD+ at 15 uM after 60 mins by reversed-phase UPLC-MS analysis relative to control

| IC50 [1] [µM] | IC50 [2] [µM] | inhibition [3] | inhibition [4] | half-life [5] [h] | inhibition [6] [%] | inhibition [7] | inhibition [8] | inhibition [9] | inhibition [10] [%] | inhibition [11] [%] | SMILES |
| --- | --- | --- | --- | --- | --- | --- | --- | --- | --- | --- | --- |
| 0.51 | 2.2 | inactive | inactive | 7 | 19 | Active | inactive | – | – | – | CCC(=S)NCCCC[C@H](NC(=O)OCc1ccccc1)C(=O)N[C@@H](Cc1c[nH]c2ccccc12)C(=O)NC(C)C |
| – | – | Active | inactive | > 7 | – | – | – | Active | 3 | 7 | CC(=S)NCCCC[C@H](NC(=O)OCc1ccccc1)C(=O)N[C@@H](Cc1c[nH]c2ccccc12)C(=O)NC(C)C |
